Test results as given in ChEMBL document CHEMBL1765020, “Synthesis and structure-affinity relationships of novel dibenzylideneacetone derivatives as probes for β-amyloid plaques” (J Med Chem, 2011).
The source made the active and inactive calls. The calls are words filed in the database; no cut-off is given here.

Legend:
[1] = organism: Mus musculus; assay: Binding affinity to amyloid beta (1 to 42) aggregate in APP/PS1 transgenic C57BL/6 mouse brain by Thioflavin S fluorescent staining assay; format: tissue-based; settings: C57BL6, tested as the 18F-labelled form
Outline: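 The same Tg mouse sections used for autoradiography were stained with thioflavin S to locate plaques. Fluorescence was viewed by microscope: excitation 400–440 nm, dichroic 455 nm, long-pass 470 nm.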

[2] = organism: Mus musculus; assay: Binding affinity to amyloid beta (1 to 42) aggregate in APP/PS1 transgenic C57BL/6 mouse brain after 1 hr by autoradiography; format: tissue-based; settings: C57BL6, tested as the 18F-labelled form
Outline: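 Paraffin brain sections from 12-month-old male C57BL6-APP/PS1 mice, with wild-type male C57BL6 controls, were deparaffinized through xylene and graded ethanol, then held 30 min in PBS (0.2 M, pH 7.4). Sections were incubated 1 h at room temperature with radiotracer (5 μCi/100 μL), washed 3 min in 40% ethanol, rinsed in water, dried and exposed to an imaging plate overnight.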

[3] = target: Amyloid-beta precursor protein (Homo sapiens) (UniProt P05067); assay: Binding affinity to amyloid beta (1 to 42) aggregate in Alzheimer disease patient brain by immunohistochemical staining using amyloid beta antibody; settings: tested as the 18F-labelled form
Outline: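 Plaque presence and location in the AD patient temporal-lobe sections were confirmed by immunohistochemistry with monoclonal anti-Aβ1-42 antibody BC05.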

[4] = Displacement of [125I]IMPY from amyloid beta (1 to 42) aggregate after 2 hrs by gamma counting
Outline: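 Competition binding in 1 mL PBS (0.2 M, pH 7.4). Aggregated Aβ1-42 fibrils (60 nM final) with [125I]IMPY and inhibitor at 10^-5 to 10^-10 M, added in ethanol. Nonspecific binding was defined with 1 μM IMPY. Incubated 2 h at 37 °C with shaking, then vacuum-filtered through glass fibre filters and the bound fraction gamma-counted. IC50 was converted to Ki by Cheng-Prusoff; triplicate, mean ± SD.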

[5] = test system: Blood; assay: Biodistribution in ddY mouse blood at 10 uCi/100 uL, iv after 15 mins by gamma counting; format: ADME, organism-based; settings: in vivo, 0.25 h
Outline: (§1)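 Normal female ddY mice (5 weeks, about 20 g; n = 4 per group) received radiotracer iv. Organs were removed and weighed at 2–120 min and counted in a γ-counter. Percent dose per gram of wet tissue was calculated against diluted aliquots of the injected material and reported as mean ± SD.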

[6] = test system: Intestine; assay: Biodistribution in ddY mouse intestine at 10 uCi/100 uL, iv after 30 mins by gamma counting; format: ADME, organism-based; settings: in vivo, 0.5 h; outline: as §1
[7] = test system: Stomach; assay: Biodistribution in ddY mouse stomach at 10 uCi/100 uL, iv after 15 mins by gamma counting; format: ADME, organism-based; settings: in vivo, 0.25 h
[8] = test system: Heart; assay: Biodistribution in ddY mouse heart at 10 uCi/100 uL, iv after 2 mins by gamma counting; format: ADME, organism-based; settings: in vivo; outline: as §1
[9] = test system: Bone; assay: Biodistribution in ddY mouse bone at 10 uCi/100 uL, iv after 15 mins by gamma counting; format: ADME, organism-based, Bone element; settings: in vivo, 0.25 h; outline: as §1
[10] = test system: Brain; assay: Biodistribution in ddY mouse brain at 10 uCi/100 uL, iv after 15 mins by gamma counting; format: ADME, organism-based; settings: in vivo, 0.25 h; outline: as §1
[11] = test system: Intestine; assay: Biodistribution in ddY mouse intestine at 10 uCi/100 uL, iv after 60 mins by gamma counting; format: ADME, organism-based; settings: in vivo, 1 h; outline: as §1
[12] = test system: Brain; assay: Ratio of drug uptake in ddY mouse brain at 10 uCi/100 uL, iv after 2 mins to drug uptake in ddY mouse brain at 10 uCi/100 uL, iv after 60 mins; format: ADME, organism-based; settings: in vivo
Outline: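 Normal female ddY mice (5 weeks, about 20 g) received the radiotracer iv, with groups of 4 per time point. At 2 and 60 min, brain and other organs were excised and weighed and counted in a γ-counter. %ID/g wet tissue was taken against diluted injectate aliquots. The ratio is brain %ID/g at 2 min divided by brain %ID/g at 60 min.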

[13] = test system: Intestine; assay: Biodistribution in ddY mouse intestine at 10 uCi/100 uL, iv after 2 mins by gamma counting; format: ADME, organism-based; settings: in vivo; outline: as §1
[14] = test system: Brain; assay: Biodistribution in ddY mouse brain at 10 uCi/100 uL, iv after 2 mins by gamma counting; format: ADME, organism-based; settings: in vivo; outline: as §1
[15] = test system: Liver; assay: Biodistribution in ddY mouse liver at 10 uCi/100 uL, iv after 30 mins by gamma counting; format: ADME, organism-based; settings: in vivo, 0.5 h
[16] = test system: Bone; assay: Biodistribution in ddY mouse bone at 10 uCi/100 uL, iv after 30 mins by gamma counting; format: ADME, organism-based, Bone element; settings: in vivo, 0.5 h; outline: as §1
[17] = test system: Liver; assay: Biodistribution in ddY mouse liver at 10 uCi/100 uL, iv after 2 mins by gamma counting; format: ADME, organism-based; settings: in vivo
[18] = test system: Heart; assay: Biodistribution in ddY mouse heart at 10 uCi/100 uL, iv after 60 mins by gamma counting; format: ADME, organism-based; settings: in vivo, 1 h; outline: as §1
[19] = test system: Intestine; assay: Biodistribution in ddY mouse intestine at 10 uCi/100 uL, iv after 15 mins by gamma counting; format: ADME, organism-based; settings: in vivo, 0.25 h; outline: as §1
[20] = test system: Blood; assay: Biodistribution in ddY mouse blood at 10 uCi/100 uL, iv after 30 mins by gamma counting; format: ADME, organism-based; settings: in vivo, 0.5 h; outline: as §1
[21] = test system: Kidney; assay: Biodistribution in ddY mouse kidney at 10 uCi/100 uL, iv after 15 mins by gamma counting; format: ADME, organism-based; settings: in vivo, 0.25 h
[22] = test system: Blood; assay: Biodistribution in ddY mouse blood at 10 uCi/100 uL, iv after 60 mins by gamma counting; format: ADME, organism-based; settings: in vivo, 1 h; outline: as §1
[23] = test system: Spleen; assay: Biodistribution in ddY mouse spleen at 10 uCi/100 uL, iv after 60 mins by gamma counting; format: ADME, organism-based; settings: in vivo, 1 h
[24] = test system: Stomach; assay: Biodistribution in ddY mouse stomach at 10 uCi/100 uL, iv after 60 mins by gamma counting; format: ADME, organism-based; settings: in vivo, 1 h
[25] = test system: Stomach; assay: Biodistribution in ddY mouse stomach at 10 uCi/100 uL, iv after 30 mins by gamma counting; format: ADME, organism-based; settings: in vivo, 0.5 h
[26] = test system: Brain; assay: Biodistribution in ddY mouse brain at 10 uCi/100 uL, iv after 60 mins by gamma counting; format: ADME, organism-based; settings: in vivo, 1 h; outline: as §1
[27] = test system: Lung; assay: Biodistribution in ddY mouse lung at 10 uCi/100 uL, iv after 2 mins by gamma counting; format: ADME, organism-based; settings: in vivo
[28] = test system: Bone; assay: Biodistribution in ddY mouse bone at 10 uCi/100 uL, iv after 60 mins by gamma counting; format: ADME, organism-based, Bone element; settings: in vivo, 1 h; outline: as §1
[29] = test system: Spleen; assay: Biodistribution in ddY mouse spleen at 10 uCi/100 uL, iv after 2 mins by gamma counting; format: ADME, organism-based; settings: in vivo
[30] = test system: Heart; assay: Biodistribution in ddY mouse heart at 10 uCi/100 uL, iv after 30 mins by gamma counting; format: ADME, organism-based; settings: in vivo, 0.5 h; outline: as §1
[31] = test system: Stomach; assay: Biodistribution in ddY mouse stomach at 10 uCi/100 uL, iv after 2 mins by gamma counting; format: ADME, organism-based; settings: in vivo
[32] = test system: Blood; assay: Biodistribution in ddY mouse blood at 10 uCi/100 uL, iv after 2 mins by gamma counting; format: ADME, organism-based; settings: in vivo; outline: as §1
[33] = test system: Lung; assay: Biodistribution in ddY mouse lung at 10 uCi/100 uL, iv after 15 mins by gamma counting; format: ADME, organism-based; settings: in vivo, 0.25 h
[34] = test system: Spleen; assay: Biodistribution in ddY mouse spleen at 10 uCi/100 uL, iv after 15 mins by gamma counting; format: ADME, organism-based; settings: in vivo, 0.25 h
[35] = test system: Heart; assay: Biodistribution in ddY mouse heart at 10 uCi/100 uL, iv after 15 mins by gamma counting; format: ADME, organism-based; settings: in vivo, 0.25 h; outline: as §1
[36] = test system: Liver; assay: Biodistribution in ddY mouse liver at 10 uCi/100 uL, iv after 15 mins by gamma counting; format: ADME, organism-based; settings: in vivo, 0.25 h
[37] = test system: Lung; assay: Biodistribution in ddY mouse lung at 10 uCi/100 uL, iv after 30 mins by gamma counting; format: ADME, organism-based; settings: in vivo, 0.5 h
[38] = test system: Brain; assay: Biodistribution in ddY mouse brain at 10 uCi/100 uL, iv after 30 mins by gamma counting; format: ADME, organism-based; settings: in vivo, 0.5 h; outline: as §1
[39] = test system: Kidney; assay: Biodistribution in ddY mouse kidney at 10 uCi/100 uL, iv after 30 mins by gamma counting; format: ADME, organism-based; settings: in vivo, 0.5 h
[40] = test system: Liver; assay: Biodistribution in ddY mouse liver at 10 uCi/100 uL, iv after 60 mins by gamma counting; format: ADME, organism-based; settings: in vivo, 1 h
[41] = Partition coefficient, log D of the compound; format: physicochemical; settings: octanol/water
Outline: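 Radiotracer partitioned between n-octanol and PBS: vortexed 3 min at room temperature, centrifuged 5 min at 3000 rpm. Weighed samples of the octanol (100 μL) and buffer (500 μL) layers were counted. log D is the log of the ratio of counts per gram, octanol versus PBS.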

[42] = test system: Kidney; assay: Biodistribution in ddY mouse kidney at 10 uCi/100 uL, iv after 60 mins by gamma counting; format: ADME, organism-based; settings: in vivo, 1 h
[43] = test system: Bone; assay: Biodistribution in ddY mouse bone at 10 uCi/100 uL, iv after 2 mins by gamma counting; format: ADME, organism-based, Bone element; settings: in vivo; outline: as §1
[44] = test system: Spleen; assay: Biodistribution in ddY mouse spleen at 10 uCi/100 uL, iv after 30 mins by gamma counting; format: ADME, organism-based; settings: in vivo, 0.5 h
[45] = test system: Lung; assay: Biodistribution in ddY mouse lung at 10 uCi/100 uL, iv after 60 mins by gamma counting; format: ADME, organism-based; settings: in vivo, 1 h
[46] = test system: Kidney; assay: Biodistribution in ddY mouse kidney at 10 uCi/100 uL, iv after 2 mins by gamma counting; format: ADME, organism-based; settings: in vivo

Amyloid-beta precursor protein (Homo sapiens), sequence (P05067 whole entry): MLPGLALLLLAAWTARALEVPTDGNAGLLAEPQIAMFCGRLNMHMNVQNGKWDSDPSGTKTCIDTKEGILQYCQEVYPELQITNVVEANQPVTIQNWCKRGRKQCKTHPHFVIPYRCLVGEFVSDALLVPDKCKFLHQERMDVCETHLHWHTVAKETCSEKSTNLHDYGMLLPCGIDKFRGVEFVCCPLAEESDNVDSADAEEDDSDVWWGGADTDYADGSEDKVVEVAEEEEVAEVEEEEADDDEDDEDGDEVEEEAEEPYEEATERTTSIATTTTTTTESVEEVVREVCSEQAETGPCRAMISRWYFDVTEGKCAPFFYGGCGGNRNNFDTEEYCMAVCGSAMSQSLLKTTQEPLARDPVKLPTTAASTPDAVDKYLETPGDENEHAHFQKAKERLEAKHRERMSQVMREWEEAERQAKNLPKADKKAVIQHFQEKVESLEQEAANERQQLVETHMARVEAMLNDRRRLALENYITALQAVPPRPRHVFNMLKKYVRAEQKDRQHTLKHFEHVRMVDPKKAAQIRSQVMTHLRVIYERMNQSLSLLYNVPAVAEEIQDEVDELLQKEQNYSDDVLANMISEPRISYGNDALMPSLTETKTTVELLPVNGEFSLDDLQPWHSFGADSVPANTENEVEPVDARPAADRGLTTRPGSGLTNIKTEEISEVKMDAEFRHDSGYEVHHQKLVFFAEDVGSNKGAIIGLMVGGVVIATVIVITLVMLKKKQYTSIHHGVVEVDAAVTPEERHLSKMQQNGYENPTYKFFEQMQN

Structure (SMILES): CN(C)c1ccc(/C=C/C(=O)/C=C/c2ccc(OCCOCCOCCF)cc2)cc1
- Activity [1]: Active
- Activity [2]: Active
- Activity [3]: Active
- Ki [4]: 6.9 nM

Structure (SMILES): CNc1ccc(/C=C/C(=O)/C=C/c2ccc(OCCOCCOCC[18F])cc2)cc1
- Drug uptake [5]: 7.99 % ID/g
- Drug uptake [6]: 24.34 % ID/g
- Drug uptake [7]: 2.61 % ID/organ
- Drug uptake [8]: 10.55 % ID/g
- Drug uptake [9]: 2.93 % ID/g
- Drug uptake [10]: 1.89 % ID/g
- Drug uptake [11]: 26.26 % ID/g
- Ratio [12]: 4.06
- Drug uptake [13]: 6.58 % ID/g
- Drug uptake [14]: 5.15 % ID/g
- Drug uptake [15]: 19.24 % ID/g
- Drug uptake [16]: 2.94 % ID/g
- Drug uptake [17]: 24.15 % ID/g
- Drug uptake [18]: 5.14 % ID/g
- Drug uptake [19]: 12.82 % ID/g
- Drug uptake [20]: 4.68 % ID/g
- Drug uptake [21]: 14.15 % ID/g
- Drug uptake [22]: 3.59 % ID/g
- Drug uptake [23]: 5.35 % ID/g
- Drug uptake [24]: 1.28 % ID/organ
- Drug uptake [25]: 1.93 % ID/organ
- Drug uptake [26]: 1.27 % ID/g
- Drug uptake [27]: 12.19 % ID/g
- Drug uptake [28]: 2.54 % ID/g
- Drug uptake [29]: 5.39 % ID/g
- Drug uptake [30]: 5.44 % ID/g
- Drug uptake [31]: 3.26 % ID/organ
- Drug uptake [32]: 7.44 % ID/g
- Drug uptake [33]: 11.77 % ID/g
- Drug uptake [34]: 6.62 % ID/g
- Drug uptake [35]: 7.64 % ID/g
- Drug uptake [36]: 30.09 % ID/g
- Drug uptake [37]: 7.43 % ID/g
- Drug uptake [38]: 1.35 % ID/g
- Drug uptake [39]: 11.51 % ID/g
- Drug uptake [40]: 14.07 % ID/g
- logD [41]: 3.08
- Drug uptake [42]: 9.43 % ID/g
- Drug uptake [43]: 2.97 % ID/g
- Drug uptake [44]: 5.44 % ID/g
- Drug uptake [45]: 5.44 % ID/g
- Drug uptake [46]: 16.48 % ID/g
